# Test results reported in ChEMBL document CHEMBL1137941, “Doxorubicin prodrug on the basis of tert-butyl cephalosporanate sulfones” (Bioorg Med Chem Lett, 2004).
# Activity calls are given as the source filed them. No cut-off for these calls is given here.
# Columns and labels:
# [1] = system: B16; test: Growth inhibitory effect administered at dose of 5.0 mg/kg/day given in the schedule of 1,2,3,4,7 day against (B16) mouse melanoma at fourteenth day was determined; type: functional
# Summary of the method: (§1)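 Mice given the agent on days 1, 2, 3, 4 and 7. Doxorubicin was given in physiological solution (0.9% NaCl, pH 6.2). Prodrugs were given in the same solution with 2% DMSO and 0.3% agarose. Tumour growth inhibition (%) was read on fixed days against a vehicle-treated control; in the 2.0 mg/kg/day series, controls received physiological solution only. Negative values mean tumour growth was activated.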
# [2] = system: MG-22A; test: In vitro inhibitory activity against mouse hepatoma cell line (MG-22A) using CV coloration; type: functional, cell-based
# [3] = system: HT-1080; test: In vitro cytotoxic concentration against human fibrosarcoma cell line (HT1080) using MTT coloration; type: functional, cell-based
# [4] = system: Mus musculus; test: Physiological change in cardiomyocytes after the treatment of male JRC healthy mice by the administration of compound at dose of 1.5 mg/kg/day cells isolated on the 9th day by using MTT assay; type: functional
# Summary of the method: (§2)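 Male JRC mice, healthy or bearing Sarcoma S-180, were dosed on days 1, 2, 3, 4 and 7. Cardiomyocytes were isolated on day 9 and resuspended in DMEM with 4% FBS, 2 mM glutamine, 13 mM NaHCO₃, 10 mM HEPES and streptomycin. After 4 h at 37° (95% air/5% CO₂), serum was omitted. Intracellular peptide was read by Coomassie Blue and mitochondrial redox by MTT, against cells from untreated animals.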
# [5] = system: B16; test: In vitro cytotoxic concentration against mouse melanoma cell line (B16) using MTT coloration; type: functional, cell-based
# [6] = system: B16; test: Growth inhibitory effect administered at dose of 1.5 mg/kg/day given in the schedule of 1,2,3,4,7 day against (B16) mouse melanoma at fourteenth day was determined; type: functional; summary of the method: as §1
# [7] = system: B16; test: In vitro inhibitory activity against mouse melanoma cell line (B16) using CV coloration; type: functional, cell-based
# [8] = system: HT-1080; test: In vitro inhibitory activity against human fibrosarcoma cell line (HT1080) using CV coloration; type: functional, cell-based
# [9] = system: Mus musculus; test: Physiological change in cardiomyocytes after the treatment of male JRC mice with transplanted sarcoma S-180 by the administration of compound at dose of 5.0 mg/kg/day cells isolated on the 9th day by using CB assay; type: functional; summary of the method: as §2
# [10] = system: Mus musculus; test: Physiological change in cardiomyocytes after the treatment of male JRC mice with transplanted sarcoma S-180 by the administration of compound at dose of 5.0 mg/kg/day cells isolated on the 9th day by using MTT assay; type: functional; summary of the method: as §2
# [11] = system: Mus musculus; test: Physiological change in cardiomyocytes after the treatment of male JRC healthy mice by the administration of compound at dose of 5.0 mg/kg/day cells isolated on the 9th day by using CB assay; type: functional; summary of the method: as §2
# [12] = system: CCRF S-180; test: Growth inhibitory effect administered at dose of 5.0 mg/kg/day given in the schedule of 1,2,3,4,7 day against Sarcoma S-180 tumor transplanted in male JRC mice at fourteenth day was determined; type: functional; details: Mus musculus; summary of the method: as §1
# [13] = system: CCRF S-180; test: Growth inhibitory effect administered at dose of 5.0 mg/kg/day given in the schedule of 1,2,3,4,7 day against Sarcoma S-180 tumor transplanted in male JRC mice at eleventh day was determined; type: functional; details: Mus musculus; summary of the method: as §1
# [14] = system: B16; test: Growth inhibitory effect administered at dose of 1.5 mg/kg/day given in the schedule of 1,2,3,4,7 day against (B16) mouse melanoma at eleventh day was determined; type: functional; summary of the method: as §1
# [15] = system: Mus musculus; test: Physiological change in cardiomyocytes after the treatment of male JRC healthy mice by the administration of compound at dose of 5.0 mg/kg/day cells isolated on the 9th day by using MTT assay; type: functional; summary of the method: as §2
# [16] = system: Mus musculus; test: Physiological change in cardiomyocytes after the treatment of male JRC mice with transplanted sarcoma S-180 by the administration of compound at dose of 1.5 mg/kg/day cells isolated on the 9th day by using MTT assay; type: functional; summary of the method: as §2
# [17] = system: MG-22A; test: In vitro cytotoxic concentration against mouse hepatoma cell line (MG-22A) using MTT coloration; type: functional, cell-based
# [18] = system: Mus musculus; test: Physiological change in cardiomyocytes after the treatment of male JRC healthy mice by the administration of compound at dose of 1.5 mg/kg/day cells isolated on the 9th day by using CB assay; type: functional; summary of the method: as §2
# [19] = system: Mus musculus; test: Physiological change in cardiomyocytes after the treatment of male JRC mice with transplanted sarcoma S-180 by the administration of compound at dose of 1.5 mg/kg/day cells isolated on the 9th day by using CB assay; type: functional; summary of the method: as §2
# [20] = system: N2a; test: In vitro inhibitory activity against mouse neuroblastoma (neuro 2A) using CV coloration; type: functional, cell-based
# [21] = system: B16; test: Growth inhibitory effect administered at dose of 5.0 mg/kg/day given in the schedule of 1,2,3,4,7 day against (B16) mouse melanoma at eleventh day was determined; type: functional; summary of the method: as §1
# [22] = system: N2a; test: In vitro cytotoxic concentration against mouse neuroblastoma (neuro 2A) using MTT coloration; type: functional, cell-based
# [23] = system: CCRF S-180; test: Growth inhibitory effect administered at dose of 1.5 mg/kg/day given in the schedule of 1,2,3,4,7 day against Sarcoma S-180 tumor transplanted in male JRC mice at fourteenth day was determined; No effect; type: functional, organism-based; details: Mus musculus; summary of the method: as §1
# [24] = system: B16; test: Growth inhibitory effect administered at dose of 2.0 mg/kg/day given in the schedule of 1,2,3,4,7 day against (B16) mouse melanoma at eleventh day was determined; type: functional; summary of the method: as §1
# [25] = system: CCRF S-180; test: Growth inhibitory effect of compound when administered at dose of 1.5 mg/kg/day given in the schedule of 1,2,3,4,7 day against Sarcoma S-180 tumor transplanted in male JRC mice was determined; No effect; details: Mus musculus
# [26] = system: B16; test: Growth inhibitory effect when administered at dose of 2.0 mg/kg/day given in the schedule of 1,2,3,4,7 day against (B16) mouse melanoma at fourteenth day was determined; type: functional; summary of the method: as §1
# [27] = system: CCRF S-180; test: Growth inhibitory effect administered at dose of 1.5 mg/kg/day given in the schedule of 1,2,3,4,7 day against Sarcoma S-180 tumor transplanted in male JRC mice at eleventh day was determined; type: functional; details: Mus musculus, in the assay text read “seventh day” for “eleventh day”; summary of the method: as §1
# [28] = system: B16; test: Growth inhibitory effect when administered at dose of 1.5 mg/kg/day given in the schedule of 1,2,3,4,7 day against (B16) mouse melanoma at fourteenth day was determined; type: functional; details: B16, read-out: Inhibition; summary of the method: as §1
# [29] = system: B16; test: Growth inhibitory effect when administered at dose of 1.5 mg/kg/day given in the schedule of 1,2,3,4,7 day against (B16) mouse melanoma at eleventh day was determined; type: functional; details: B16, read-out: Inhibition; summary of the method: as §1
# [30] = system: B16; test: Growth inhibitory effect when administered at dose of 5.0 mg/kg/day given in the schedule of 1,2,3,4,7 day against (B16) mouse melanoma at fourteenth day was determined; type: functional; summary of the method: as §1
# [31] = system: B16; test: Growth inhibitory effect when administered at dose of 5.0 mg/kg/day given in the schedule of 1,2,3,4,7 day against (B16) mouse melanoma at eleventh day was determined; type: functional; summary of the method: as §1
# [32] = system: CCRF S-180; test: Growth inhibitory effect administered at dose of 1.5 mg/kg/day given in the schedule of 1,2,3,4,7 day against Sarcoma S-180 tumor transplanted in male JRC mice at fourteenth day was determined; type: functional; details: Mus musculus, in the assay text read “ninth day” for “fourteenth day”; summary of the method: as §1
# [33] = system: B16; test: Growth inhibitory effect when administered at dose of 2.0 mg/kg/day given in the schedule of 1,2,3,4,7 day against (B16) mouse melanoma at eleventh day was determined; ND= No data; type: functional; summary of the method: as §1
# [34] = system: CCRF S-180; test: Growth inhibitory effect when administered at dose of 5.0 mg/kg/day given in the schedule of 1,2,3,4,7 day against Sarcoma S-180 tumor transplanted in male JRC mice at fourteenth day was determined; type: functional, Mus musculus; summary of the method: as §1
# [35] = system: CCRF S-180; test: Growth inhibitory effect when administered at dose of 2.0 mg/kg/day given in the schedule of 1,2,3,4,7 day against Sarcoma S-180 tumor transplanted in male JRC mice at fourteenth day was determined; type: functional, organism-based; details: Mus musculus
IC50 [2] [µg/mL],IC50 [7] [µg/mL],IC50 [8] [µg/mL],IC50 [20] [µg/mL],SMILES,IC50 [3] [µg/mL],Activity [4],IC50 [5] [µg/mL],inhibition in vivo at 1.5 mg/kg/day [6] [%],Activity [9],Activity [10],Activity [11],inhibition in vivo at 5 mg/kg/day [12] [%],inhibition in vivo at 5 mg/kg/day [13] [%],inhibition in vivo at 1.5 mg/kg/day [14] [%],Activity [15],Activity [16],IC50 [17] [µg/mL],Activity [18],Activity [19],IC50 [22] [µg/mL],also measured
0.07,0.09,0.4,0.04,COc1cccc2c1C(=O)c1c(O)c3c(c(O)c1C2=O)C[C@@](O)(C(=O)CO)C[C@@H]3OC1C[C@H](NC(=O)OCC2=C(C(=O)OC(C)(C)C)N3C(=O)/C(=C/C(=O)OC(C)(C)C)[C@@H]3S(=O)(=O)C2)[C@@H](O)[C@H](C)O1 (stereo partly specified),0.5,54,0.5,-49,90,360,75,22,-10,13,102,270,0.07,87,92,0.04,inhibition in vivo at 5 mg/kg/day [1]: 16%; inhibition in vivo at 5 mg/kg/day [21]: 11%
0.03,0.03,0.02,0.001,COc1cccc2c1C(=O)c1c(O)c3c(c(O)c1C2=O)C[C@@](O)(C(=O)CO)C[C@@H]3O[C@H]1C[C@H](NC(=O)OCC2=C(C(=O)OC(C)(C)C)N3C(=O)[C@@H](Cl)[C@@H]3S(=O)(=O)C2)[C@@H](O)[C@H](C)O1,0.08,85,0.04,26,70,230,90,30,72,75,87,225,0.04,92,106,0.008,"inhibition [23]: inactive; Inhibition [24]: 86%; inhibition in vivo at 2 mg/kg/day ([24]; Mus musculus, B16, read-out: Inhibition): 86%; inhibition [25]: inactive"
6,3,6,2,CC1=C(C(=O)OC(C)(C)C)N2C(=O)[C@H](Cl)[C@H]2S(=O)(=O)C1,6,–,2,–,–,–,–,–,–,–,–,–,2,–,–,2,–
< 0.001,0.001,0.17,0.004,"COc1cccc2c1C(=O)c1c(O)c3c(c(O)c1C2=O)C[C@@](O)(C(=O)CO)C[C@@H]3O[C@H]1C[C@H](N)C(O)[C@H](C)O1 (single isomer, unassigned) [DOXORUBICIN]",0.31,40,< 0.001,–,81,130,60,–,–,–,39,114,0.73,83,90,< 0.001,"inhibition in vivo at 2 mg/kg/day [26]: 70%; inhibition in vivo at 1.5 mg/kg/day [27]: 7%; inhibition in vivo at 1.5 mg/kg/day [28]: 60%; inhibition in vivo at 1.5 mg/kg/day [29]: 70%; inhibition in vivo at 5 mg/kg/day [30]: 75%; inhibition in vivo at 5 mg/kg/day [31]: 65%; inhibition in vivo at 1.5 mg/kg/day [32]: 28%; inhibition in vivo at 2 mg/kg/day [33]: 25%; Inhibition [34]: 37%; inhibition in vivo at 5 mg/kg/day ([34]; Mus musculus, CCRF S-180, read-out: Inhibition): 37%; inhibition [35]: Not detectable"
